This is an account of results in ChEMBL document CHEMBL4513216, “Probing the Open Global Health Chemical Diversity Library for Multistage-Active Starting Points for Next-Generation Antimalarials” (ACS Infect Dis, 2020).

A short description of this data set: Toxicity liver stage against HepG2, at 10uM. In kind it is cell-based. Also noted: test concentration 10 uM, cell line HepG2-A16-CD81EGFP. The conditions noted are these: human, HepG2-A16-CD81EGFP cells; read-out: INHIBITION
An outline of the steps: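 Uninfected HepG2-A16-CD81EGFP cells, 3 × 10^3 per well, 1536-well, plated on prespotted compound at 10 μM final, parasite-free screening media added to match infected plates; puromycin 10 μM positive, DMSO 0.5% negative; run in parallel with 48 h PbLuc assay at 37 °C, 5% CO2; viability by CellTiter-Glo luminescence, normalized to controls.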
As to `COCCNC(=O)CCN1C(=O)CC2(CCCC2)C1=O`, the cytotoxicity at 10 µM was 2.34%.

In the case of `O=C(NCc1nn(-c2ccccc2)c2c1CCC2)NC1CCC(O)CC1` (configuration not stated), the cytotoxicity at 10 µM was -7.75%.

Consider `Cn1cc(-c2nc(C3CCN(CC4CC4)CC3)cc3c2ncn3C)cn1`, for which the cytotoxicity at 10 µM is -1.86%.

As for `COC(=O)[C@@H]1C[C@@H](NC(=O)CN2C(=O)N(C)Cc3ccccc32)CN1C`, the cytotoxicity at 10 µM was -2.62%.

As for `Cc1cc(C(=O)N2CCC3(CC2)C(=O)N(C)CCN3CC2CC2)c(C)o1`, the cytotoxicity at 10 µM was -96.5%.

In the case of `C[S+](C)[c-]1c(=O)[nH]c(=O)n(CCc2ccc(F)cc2)c1=O`, the cytotoxicity at 10 µM is 2.86%.

As to `Cc1cc(C)n(C2CCCN(C(=O)c3cc(C(N)=O)cs3)C2)n1` (configuration not stated), the cytotoxicity at 10 µM was -11.4%.

For `COc1ccccc1CCC(=O)N1C[C@H](c2ccccc2)[C@@H](N)C1`, the cytotoxicity at 10 µM is -3.79%.

Regarding `COCCN1CCC(NC(=O)NCC2(c3ccccc3)CC2)C1` (configuration not stated), the cytotoxicity at 10 µM turned out to be 0.814%.

Turning to `CC(C)n1c(=O)c2ccccc2n(CCN2CCCCC2)c1=O`, the cytotoxicity at 10 µM was -16.6%.

With `CC(C)NC(=O)N1CC[C@H]2[C@H]1CCN2c1ncccn1`, the cytotoxicity at 10 µM is -0.155%.

`Cn1ccnc1C(NCc1ccccc1)c1ccc(F)cc1` (configuration not stated): the cytotoxicity at 10 µM was 0.573%.

Regarding `COCC(=O)N1CCCC(c2nc(N(C)C)ncc2-c2ccccc2)C1` (configuration not stated), the cytotoxicity at 10 µM was determined as 6.1%.

As to `COCCn1cncc1CN1CCCC(C)(c2ccccc2)C1` (configuration not stated), the cytotoxicity at 10 µM worked out at 0.363%.

For the compound `Cc1nc(C)n(C2CCCN(C(=O)c3cc(C(N)=O)cs3)C2)n1` (configuration not stated), the cytotoxicity at 10 µM is -6.86%.

Take `Cc1nn(C)c(C)c1OCC(=O)N1CCCC1`: the cytotoxicity at 10 µM is -10.9%.

Consider `CCOCCCNS(=O)(=O)c1ccc2c(c1)NC(=O)C(C)O2` (configuration not stated), for which the cytotoxicity at 10 µM was -3.57%.

With `O=C(NCCn1ccnc1)c1cccc(F)c1`, the cytotoxicity at 10 µM was -10%.

On to `CCSc1ncc(CN2CC[C@@](O)(COC)C(C)(C)C2)cn1`, for which the cytotoxicity at 10 µM is -4.05%.

Take `CCn1cc(C(=O)N2CCCC3(CCC(=O)N(CCC(C)C)C3)C2)cn1` (configuration not stated): the cytotoxicity at 10 µM is -1.19%.

Consider `O=C(NCc1ccccc1F)N1CCC(C2OCCO2)CC1`, for which the cytotoxicity at 10 µM amounted to 2.76%.

Turning to `CCN(CC)C(=O)Cn1cc(C(=O)NCCc2nc(C)c(C)s2)nn1`, the cytotoxicity at 10 µM amounted to 2.22%.

On to `Cc1ccc(Nc2nccc(C3CCN(C(=O)CO)C3)n2)nc1` (configuration not stated), for which the cytotoxicity at 10 µM is -2.56%.

Take `COCC(=O)N1CCN(C(C)=O)C[C@@H]1C(=O)OC`: the cytotoxicity at 10 µM was found to be 2.43%.

Take `Cn1ccnc1CCNS(=O)(=O)Cc1cccc(C#N)c1`: the cytotoxicity at 10 µM was 0.867%.

For `Cc1nc(CC(=O)N2CCC[C@H]2c2nc(C(C)C)no2)cs1`, the cytotoxicity at 10 µM is -14.2%.

On to `Cc1noc(C(C)N2CCc3[nH]c4ccc(Cl)cc4c3C2)n1` (configuration not stated), for which the cytotoxicity at 10 µM was found to be 1.99%.

Consider `O=C(c1cccnc1Oc1ccccc1)N1CCCn2ncnc21`, for which the cytotoxicity at 10 µM was -13.7%.

Take `CN(C)CCOCc1nnc2n1CCN(Cc1ccoc1)CC2`: the cytotoxicity at 10 µM was -10.7%.

As for `C[C@H]1C(=O)NC[C@H]2CN(Cc3cccc(F)c3)C[C@H]21`, the cytotoxicity at 10 µM is 0.964%.

In the case of `O=C(NCC(O)c1ccc(F)c(F)c1)c1cccnc1OCC(F)(F)F` (configuration not stated), the cytotoxicity at 10 µM is -10.2%.

For the compound `CCC[C@H]1CN(CCS(C)(=O)=O)C[C@@H]1NC(=O)c1ccn(C)n1`, the cytotoxicity at 10 µM stood at 5.83%.

Consider `COc1ccc(-c2ccnc(C3CCNCC3)c2)cc1`, for which the cytotoxicity at 10 µM was -41.4%.

Consider `Cc1noc(C)c1CN(C)C(C)c1cccs1` (configuration not stated), for which the cytotoxicity at 10 µM is -3.11%.

For the compound `Cc1nn(C)c(C)c1NC(=O)CCn1ncc2ccc(Cl)cc21`, the cytotoxicity at 10 µM was 7.38%.

In the case of `CN(C)c1ncc(C(=O)N2C[C@H]3CC(Oc4ccccc4)C[C@H]3C2)cn1` (some centres not stated), the cytotoxicity at 10 µM came out at 2.54%.

As to `O=C([C@H]1C[C@H]2OCC[C@H]2N(CC2CCOCC2)C1)N1CCCC1`, the cytotoxicity at 10 µM was -0.972%.

For `COc1c(Br)c(C(=O)NC2CCCCC2)nn1C`, the cytotoxicity at 10 µM stood at 6.94%.

As to `CC1CCN(CC2(O)CCCN(Cc3cccc(F)c3F)C2=O)CC1` (configuration not stated), the cytotoxicity at 10 µM amounted to 0.801%.

In the case of `CC(=O)N(Cc1noc(C)n1)C1CCN(CC(=O)N(C)C2CC2)C1` (configuration not stated), the cytotoxicity at 10 µM is -4.69%.

In the case of `CCN(Cc1cccs1)C(=O)c1ccc(=O)n(C)c1`, the cytotoxicity at 10 µM was -9.56%.

Turning to `CNc1snc(C)c1C(=O)N1CCCC(n2ccnc2)C1` (configuration not stated), the cytotoxicity at 10 µM was -13.8%.

Turning to `O=C(c1cncc2ccccc12)N1CCC[C@@H]1CO`, the cytotoxicity at 10 µM is 2.37%.

Consider `COc1ccc(S(=O)(=O)Nc2cccnc2-n2cncn2)c(C)c1`, for which the cytotoxicity at 10 µM came to 3.64%.

Regarding `Cc1cccc(CC(=O)N2CCCC(N(C)CCCN(C)C)C2)c1` (configuration not stated), the cytotoxicity at 10 µM is -0.655%.

Regarding `CNC(=O)C1(c2cnccn2)CCCN1C(=O)c1ccccc1` (configuration not stated), the cytotoxicity at 10 µM was -20.6%.

Turning to `N#Cc1ccc(OC2CCN(C(=O)Cc3cccs3)CC2)nc1`, the cytotoxicity at 10 µM was 1.96%.

`CN1CCCN(C[C@@H]2CN(C(=O)CC3CCC3)C[C@@H]2CO)CC1`: the cytotoxicity at 10 µM was -9.11%.

On to `Cc1ccc(N(CCC#N)C(=O)CCc2cscn2)cc1C`, for which the cytotoxicity at 10 µM turned out to be 6.36%.

For `Fc1ccc(CN2CCC3(CC2)CC(c2cccnc2)CO3)cc1` (configuration not stated), the cytotoxicity at 10 µM was -4.85%.

As to `CCn1ncnc1CN1CCC(CNC(=O)c2cccnc2O)C1` (configuration not stated), the cytotoxicity at 10 µM came to 7.06%.

Regarding `Cc1cncc(C(=O)N2Cc3ccccc3C3(CCN(C)CC3)C2)c1`, the cytotoxicity at 10 µM is 4.37%.

Regarding `CC(C)(C(=O)N[C@@H]1CCC[C@@H](O)[C@@H]1O)c1cccc(F)c1`, the cytotoxicity at 10 µM is 4.79%.

Consider `N#CCCN(CCC#N)C(=O)c1ccc(OCC2CC2)cc1`, for which the cytotoxicity at 10 µM is -10.8%.

In the case of `CC(C#N)CNS(=O)(=O)c1ccc(F)c(Br)c1` (configuration not stated), the cytotoxicity at 10 µM was -1.69%.

As to `Cc1cc(C)n(CC2CCCN2CCCS(C)(=O)=O)n1` (configuration not stated), the cytotoxicity at 10 µM was -3.48%.

For `CN1C(=O)C2(CC(=O)Nc3[nH]ncc32)c2cc(F)ccc21` (configuration not stated), the cytotoxicity at 10 µM was found to be 0.488%.

`CCN1CC(c2ccccc2)CC2(CCN(Cc3ncc[nH]3)CC2)C1` (configuration not stated): the cytotoxicity at 10 µM worked out at 8.25%.

Take `CCc1nc(CN2CCCN(C(=O)c3cn[nH]c3CC)CC2)cs1`: the cytotoxicity at 10 µM is -7.21%.

As for `O=C(Nc1ccc2c(c1)OCO2)N1CCN(CCc2ccccc2)CC1`, the cytotoxicity at 10 µM was -9.28%.

As to `Cc1nc(CCNC(=O)C2CC(=O)N(C(C)C)C2)cs1` (configuration not stated), the cytotoxicity at 10 µM was 14.9%.

In the case of `CCc1ccccc1OC1CN(C(=O)c2ccsc2)C1`, the cytotoxicity at 10 µM worked out at 7.46%.

As to `COc1ccc(CN2C[C@H]3CCC[C@@H](CN(C)C4CC4)[C@H]3C2)cn1`, the cytotoxicity at 10 µM was determined as 4.56%.

Take `CCc1ccc(-c2c(C)c(-c3cnn(C)c3)nc(N)c2C#N)o1`: the cytotoxicity at 10 µM is -133%.

Consider `CN(C)c1cc(C2CCCNC2)ccn1` (configuration not stated), for which the cytotoxicity at 10 µM is -2.68%.

On to `COc1cc(COCC2CCN(Cc3cccnc3)CC2)cc(OC)c1`, for which the cytotoxicity at 10 µM came out at 0%.

On to `c1ccc(-n2ncc(CNCC3CCCN3c3cccnn3)n2)cc1` (configuration not stated), for which the cytotoxicity at 10 µM was -6.71%.

`CCc1nc(C2CCCN2C(=O)c2c[nH]c(C)n2)no1` (configuration not stated): the cytotoxicity at 10 µM was -0.674%.

With `O=C(NCCN1CCCS1(=O)=O)c1scnc1Cl`, the cytotoxicity at 10 µM was -3.67%.

With `Cn1nccc1C(=O)N1Cc2ccccc2OC2(CCOCC2)C1`, the cytotoxicity at 10 µM is -24.7%.

For the compound `O=C(NCCn1ccnc1)c1ccn(-c2ccccc2)n1`, the cytotoxicity at 10 µM worked out at 0.449%.

With `O=C(CCn1cncn1)NCC1CCOC1` (configuration not stated), the cytotoxicity at 10 µM is -43.4%.

On to `Cc1ccnc(NC(=O)c2cnc(C3CCCNC3)cn2)c1` (configuration not stated), for which the cytotoxicity at 10 µM turned out to be 3.33%.

For `CN(CC(F)(F)F)C(=O)c1ccc(F)c(NS(C)(=O)=O)c1`, the cytotoxicity at 10 µM is -2.05%.

Take `CCC(NC(=O)CCCNC(=O)OC)c1cc(F)ccc1F` (configuration not stated): the cytotoxicity at 10 µM is -2.34%.

Consider `O=C(c1cccc(O)n1)N1CCC(O)(CN2CCC(F)(F)CC2)C1` (configuration not stated), for which the cytotoxicity at 10 µM came out at 4.16%.

Take `Cn1cc(CC(=O)N2CCC(Nc3cccnn3)CC2)c2ccccc21`: the cytotoxicity at 10 µM was -9.24%.

For the compound `Cc1cccc(N2CC3(CCN(S(=O)(=O)c4ccccc4)C3)CC2=O)c1` (configuration not stated), the cytotoxicity at 10 µM worked out at 11%.

As to `CC(C)Nc1nc2c(c(N(C)C)n1)CCN(C(=O)c1cc[nH]n1)CC2`, the cytotoxicity at 10 µM came to 6.59%.

For `CN(C)CCNC(=O)c1ccc(OC2CCN(C(=O)CO)CC2)c(Cl)c1`, the cytotoxicity at 10 µM is -2.43%.

Turning to `O=C(Nc1ccccc1)[C@H]1C[C@H]2CN(Cc3cccnc3)C[C@@H]1O2`, the cytotoxicity at 10 µM is -80%.

On to `CCN1CCC2(CCC1=O)CN(c1ccnc(SC)n1)CCN2C` (configuration not stated), for which the cytotoxicity at 10 µM turned out to be 17.7%.

Turning to `Cc1cncc(C(=O)NCC2COCc3c(C)nnn3C2)c1` (configuration not stated), the cytotoxicity at 10 µM is -2.03%.

In the case of `CCOc1ccc(C(=O)CCC(=O)NCc2cncn2CC)cc1C`, the cytotoxicity at 10 µM is 0.902%.

Take `Cc1nsc(NCCNS(=O)(=O)c2ccccc2)n1`: the cytotoxicity at 10 µM was -2.78%.

For `COc1cccc(-c2nc3c([nH]2)CCNC3)c1F`, the cytotoxicity at 10 µM is -44.7%.

Take `CCn1cc(C(=O)Nc2cc(C)ccc2C)cn1`: the cytotoxicity at 10 µM worked out at 0.946%.

On to `CC(C)N1CC(c2ncc(-c3ccc4c(c3)OCCO4)[nH]2)CC1=O` (configuration not stated), for which the cytotoxicity at 10 µM is 0.166%.

On to `O=C(C1CC(=O)N(c2n[nH]c3cc(Br)ccc23)C1)N1CCOCC1` (configuration not stated), for which the cytotoxicity at 10 µM is -3.27%.

Regarding `CSCCCN1C[C@H](NC(=O)c2ccc(C#N)nc2)[C@@H](C2CC2)C1`, the cytotoxicity at 10 µM is 2.72%.

For `CN(C)c1cc(CNC(=O)Nc2ccc(N3CCCC3)nc2)ccn1`, the cytotoxicity at 10 µM is -0.338%.

With `COc1ccc(-n2cc(CNC(=O)c3cc[nH]n3)nn2)cc1`, the cytotoxicity at 10 µM is -4.71%.

As for `CC(=O)c1c(O)n(C)c2ccc(F)cc12`, the cytotoxicity at 10 µM amounted to 6.76%.

For `CCN(CC)C1CCN(C(=O)c2cc(-n3cccn3)ccc2Cl)CC1`, the cytotoxicity at 10 µM was 2.87%.

On to `CC1CCCN(C(=O)NCC(F)F)C1` (configuration not stated), for which the cytotoxicity at 10 µM came out at 13.6%.

Consider `CCc1nc(C)c(C(C)N(C)CCOC)s1` (configuration not stated), for which the cytotoxicity at 10 µM is -6.35%.

Turning to `Cc1ncc2c(n1)CN(CC(=O)Nc1ccc(Cl)cn1)CC2`, the cytotoxicity at 10 µM was -6.19%.
